Compounds with a hit are over-represented: about 2.5% of the library has one in this group of screens.
PRMT1 inh – PRMT1 methyltransferase inhibitors, primary screen, biochemical, fluorescence polarization. recombinant PRMT1, activity-based probe fluorescence polarization. inhibition, % at 2.79 µM. 370,000 compounds, 1.3% hits;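 active = inhibition above about 21% made by adding two undisclosed values, limit read from the data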
HTRA1 inhibitor – HTRA1 serine protease inhibitors, primary screen, biochemical, fluorescence polarization, HTS; Q92743; recombinant HTRA1, FP-rhodamine activity-based probe; inhibition, % at 5.96 µM; 340,000 compounds, 0.5% hits; AID 504803, 2011; in the data active = inhibition above about 36%;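 also: 0% = enzyme with DMSO and 100% = wells lacking enzyme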
SIAE inh – human SIAE inhibitors, primary screen, biochemical, fluorescence polarization, FP-Rh probe, 1536-well HTS. Sialate O-acetylesterase (Homo sapiens), Q9HAT2. SIAE FP-Rh probe binding. inhibition, % at 9.66 µM. 370,000 compounds, 0.69% hits. AID 1053197, 2014;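 active = inhibition above a cutoff: mean of compounds within the control limits plus 3 SD of those, cut at about 17% in these data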;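 also: 0% = plate median of compound wells and 100% = probe without SIAE protein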
Target sequence (Q9HAT2 whole entry, looked up): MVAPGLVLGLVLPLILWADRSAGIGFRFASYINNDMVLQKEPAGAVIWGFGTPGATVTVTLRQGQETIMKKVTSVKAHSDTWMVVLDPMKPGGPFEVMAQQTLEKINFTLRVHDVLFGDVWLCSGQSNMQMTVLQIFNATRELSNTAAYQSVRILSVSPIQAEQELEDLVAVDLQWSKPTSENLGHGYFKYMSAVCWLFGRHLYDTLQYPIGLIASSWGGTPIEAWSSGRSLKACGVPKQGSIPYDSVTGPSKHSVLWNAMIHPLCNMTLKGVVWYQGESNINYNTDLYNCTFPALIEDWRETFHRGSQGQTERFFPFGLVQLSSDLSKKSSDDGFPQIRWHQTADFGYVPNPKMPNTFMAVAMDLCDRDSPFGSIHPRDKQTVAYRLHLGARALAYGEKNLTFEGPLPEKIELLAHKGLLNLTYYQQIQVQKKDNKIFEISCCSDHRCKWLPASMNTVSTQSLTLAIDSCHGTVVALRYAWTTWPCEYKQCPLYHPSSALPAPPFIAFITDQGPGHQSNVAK
TCR-CD3 inh – inhibitors of human TCR-CD3 interaction, primary screen, biochemical, fluorescence, TAMRA-labeled TCR probe; T-cell receptor (TCR); inhibition, % at 9.4 µM; 360,000 compounds, 0.37% hits;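 also: recombinant mutant TCR 2C K166C tagged with TAMRA read by polarization; 0% = receptor in buffer alone and 100% = receptor with positive control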
mABHD4 FP – ABHD4 inhibitors, primary screen, biochemical, fluorescence polarization, mouse; (Lyso)-N-acylphosphatidylethanolamine lipase (Mus musculus), Q8VD66; purified mABHD4, FP-Rh probe fluorescence polarization; inhibition, % at 8.92 µM; 370,000 compounds, 0.54% hits; AID 720543, 2013;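 active = inhibition exceeding the mean over every tested compound plus 3 SD, cut at about 30% in these data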;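 also: 0% = plate median of compound wells and 100% = S159A mutant with DMSO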
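System: mouse ABHD4 enzyme, wild type / Medium: HEPES pH 7.0, NaCl, Pluronic buffer / Reagent: FP-Rh activity-based fluorescent probe / Control set: S159A mutant high control, sample median low control / Detection: fluorescence polarization with parallel and perpendicular emission, 525/598 nm / Schedule: 45 min + 60 min at 25 °C / Compound dosing: 8.92 µM, single dose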
HTRA1 conf – HTRA1 protease inhibitors, retest, confirmation, biochemical, fluorescence polarization; shares compounds with HTRA1 inhibitor; recombinant HTRA1, FP-rhodamine activity-based probe; inhibition, % at 5.96 µM; 1,600 compounds, 66% hits;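 active = mean inhibition over three repeats above a set limit taken from the earlier primary screen, cut at about 37% in these data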;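 also: 0% = HTRA1 with DMSO and 100% = wells lacking HTRA1; inhibitors block probe binding so polarization drops and inhibition rises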
BSA probe FL – compounds interfering with TAMRA-BSA probe, counter-screen for TCR-CD3 interaction inhibitor project, biochemical, fluorescence, TAMRA-labeled BSA | shares compounds with TCR-CD3 inh | TAMRA-labeled BSA probe fluorescence counterscreen | inhibition, % at 9.4 µM | 1,200 compounds, 10% hits; in the data active = inhibition above about 23%;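 also: 0% = buffer low control and 100% = reference high control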
TCR-CD3 conf – TCR-CD3 interaction inhibitors, retest, confirmation, biochemical, fluorescence, TAMRA-labeled TCR probe; shares compounds with TCR-CD3 inh; TAMRA-labeled TCR probe fluorescence binding assay; inhibition, % at 9.4 µM; 1,200 compounds, 48% hits; AID 652036, 2013
PRMT1 confirm – PRMT1 methyltransferase inhibitors, confirmation, biochemical, fluorescence polarization, triplicate. 3,300 compounds, 42% hits. AID 687036, 2013. inhibition, % at 2.79 µM. recombinant His-PRMT1, activity-based probe fluorescence polarization. shares compounds with PRMT1 inh;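 active = mean inhibition across replicates above the hit cutoff derived for the earlier primary screen, cut at about 22% in these data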
mABHD4 conf – ABHD4 inhibitors, retest, confirmation, biochemical, fluorescence polarization, mouse. purified mABHD4, FP-Rh probe fluorescence polarization. inhibition, % at 8.92 µM. shares compounds with mABHD4 FP. 1,800 compounds, 55% hits;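 active = mean inhibition across replicates above the hit cutoff set in the primary screen, cut at about 30% in these data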;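 also: 0% = wild-type ABHD4 with DMSO and 100% = catalytically dead S159A mutant with DMSO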
SIAE inh conf – human SIAE inhibitors, retest, confirmation, biochemical, fluorescence polarization, FP-Rh probe, triplicate; 2,300 compounds, 13% hits; shares compounds with SIAE inh; SIAE FP-Rh activity-based probe; inhibition, % at 9.66 µM;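 active = mean inhibition of the replicates above the hit cutoff set in the primary screen, cut at about 17% in these data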;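 also: 0% = SIAE with DMSO and probe and 100% = probe without SIAE; inhibitors lower polarization as more probe stays unbound to SIAE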
Numbers without * were called inactive; . = not tested or not shown. Rule as the data show it, unless noted: active = inhibition above about 19%; inactive = the rest.

SMILES	PRMT1 inh	HTRA1 inhibitor	SIAE inh	TCR-CD3 inh	mABHD4 FP	HTRA1 conf	mABHD4 conf	others
CN(C)[C@@H]1C(=O)C(C(N)=O)=C(O)[C@@]2(O)C(=O)C3=C(O)c4c(O)cccc4[C@@](C)(O)C3[C@H](O)C12 (stereo partly drawn)	36.5*	42.9*	16.9	27.3*	68.0*	11.0	21.8	BSA probe FL=-2.5;TCR-CD3 conf=10.9
CN1CCc2cc3c(c4c2C1Cc1ccccc1-4)OCO3 (stereo not drawn)	51.2*	67.6*	24.5*	6.8	45.5*	1.7	49.6*	SIAE inh conf=2.5
CCOC(=O)C1=C(C(=O)OCC)C2(c3ccccc3)c3ccccc3C1(C)N2C (stereo not drawn)	-4.8	.	-37.3	-31.0	-87.3	.	.
CCC1(c2ccccc2)C(=O)N(C)C(=O)N(C)C1=O	0.9	-3.9	2.6	-10.5	2.6	.	.
CC(C)Nc1ccc(Nc2ccccc2)cc1	25.4*	69.2*	12.1	-2.8	43.1*	53.0*	34.5*	PRMT1 confirm=69.7*
C[C@@H]1CNCCN1c1ccc(N2CC[C@H](O)C2)c(C#N)c1	0.0	.	7.5	2.8	5.1	.	.
COC(=O)C1=C(c2c(C)noc2C)C[C@@H]2CC[C@H]1N2C(=O)NCCOc1ccc(OC)cc1	3.1	-0.3	4.0	-0.9	-18.7	.	.
C[n+]1c(-c2ccccc2)c2cc(N)ccc2c2ccc(N)cc21	66.0*	96.6*	49.4*	116.4*	75.1*	123.2*	111.0*	BSA probe FL=160.1*;TCR-CD3 conf=130.2*
COC(=O)C1C(c2ccccc2)CC2CCC1N2C (stereo not drawn)	-0.3	.	-2.9	-0.7	7.2	.	.
CCOC(=O)CSCCOc1ccc(C=C2C(=O)NC(=O)NC2=O)cc1OC	5.7	.	4.4	3.6	-6.5	.	.
O=c1[nH]c(=O)n(CCC2=CCCCC2)c(O)c1C=NC1CCN(Cc2ccccc2)CC1	1.1	0.8	-3.4	-2.3	5.9	.	.
Cc1cc(O)c2c(c1)C(=O)[C@@]13C(=C2O)C(=O)[C@H]2C(O)[C@@H]1[C@H]1C(O)[C@@H]3C(=O)C3=C(O)c4c(O)cc(C)cc4C(=O)[C@@]312 (stereo partly drawn)	-5.0	.	-0.4	.	13.0	.	.
Cc1nc2ccccc2c(=O)n1/N=C/c1cc(Br)cc(Br)c1O	0.4	36.2*	1.7	45.6*	8.8	95.4*	.	BSA probe FL=-11.9;TCR-CD3 conf=47.3*
CCCCCCCCCCCCCCCC[N+](C)(C)C	-0.6	54.2*	4.7	6.1	31.6*	77.6*	54.8*
O=C(N/N=C1/CN2CCC1CC2)c1cc2ccccc2cc1O	1.7	54.9*	17.2*	9.2	38.7*	11.9	18.6
Cc1cccc(N2C(=O)NC(=O)/C(=C/c3cc4c(cc3[N+](=O)[O-])OCO4)C2=O)c1	28.3*	40.8*	10.6	3.2	39.2*	3.2	13.0	PRMT1 confirm=55.2*
Oc1cccc2nc3ccccc3nc12	-1.8	67.4*	17.9*	0.5	17.7	59.5*	.	SIAE inh conf=-9.9
CC1C(=O)CC2(C(C)C)CC12 (stereo not drawn)	-5.8	.	-2.2	3.7	3.6	.	.
O=C1C=C(N2CC2)c2ccccc2C1=O	17.1	50.7*	16.6	16.9	66.5*	31.0	30.0*
CCCN1CCc2cc(O)cc3c2[C@H]1Cc1ccc(O)c(O)c1-3	76.7*	61.9*	14.1	2.6	68.7*	48.4*	29.6*
CC(Cc1ccc(O)cc1)NCC(O)c1ccc(O)c(O)c1 (stereo not drawn)	25.2*	53.6*	9.1	7.5	53.0*	53.2*	60.1*	PRMT1 confirm=10.6
C=CCn1c(O)c(C=Nc2ccc(N(CC)CC)cc2)c(=O)[nH]c1=O	22.4*	36.2*	14.4	16.0	56.7*	3.5	2.8
O=S(=O)(c1ccc2ccccc2c1)N1Cc2cc(Br)ccc2-n2nncc2C1	-0.4	.	1.2	-6.2	3.2	.	.
O=C(NCCN1CCC2(CC1)C(=O)NCN2c1ccccc1)c1cccc(F)c1	0.2	.	0.8	9.9	-0.8	.	.
CC1=C(O)C(=O)C=C2C1=CC=C1C2(C)CCC2(C)C3CC(C)(C(=O)O)CCC3(C)CCC12C (stereo not drawn)	34.7*	48.2*	12.8	2.0	49.4*	44.5*	48.4*	PRMT1 confirm=49.8*
SMILES	PRMT1 inh	HTRA1 inhibitor	SIAE inh	TCR-CD3 inh	mABHD4 FP	HTRA1 conf	mABHD4 conf	others
COc1cccc2c1C(=O)c1c(O)c3c(c(O)c1C2=O)CC(O)(C(C)=NO)CC3OC1CC(N)C(O)C(C)O1 (stereo not drawn)	145.5*	56.0*	55.0*	143.5*	59.0*	66.6*	58.9*	BSA probe FL=167.1*;TCR-CD3 conf=135.8*;PRMT1 confirm=138.8*;SIAE inh conf=43.8*
CC(C)(C)NC(=O)CN1C(=O)[C@@H](Cc2c[nH]c3ccccc23)N=C(c2ccccc2)c2ccccc21	-3.5	.	3.1	.	-8.1	.	.
O=C(NCCN1CCC2(CC1)C(=O)NCN2c1ccccc1)c1ccc(F)c(F)c1	3.6	.	-0.8	-4.7	6.4	.	.
CN(C)[C@@H]1C(=O)C(C(N)=O)=C(O)[C@@]2(O)C(=O)C3=C(O)c4c(O)ccc(Cl)c4[C@@](C)(O)C3C[C@@H]12 (stereo partly drawn)	27.0*	39.9*	11.1	11.8	60.2*	17.5	25.4	PRMT1 confirm=8.0
O=C1c2ccccc2-c2cc3ccccc3cc21	8.9	-24.4	-11.9	6.9	4.5	.	.
CN(C)C1C(=O)C(C(N)=O)=C(O)C2(O)C(=O)C3=C(O)c4c(O)cccc4C(C)(O)C3CC12 (stereo not drawn)	.	8.6	.	.	.	.	.
C[C@H](NC(=O)OCc1ccccc1)[P+](=O)O	0.1	.	6.6	.	3.4	.	.

From PubChem BioAssay
